According to ChEMBL document CHEMBL1123918, “Thromboxane synthetase inhibitors and antihypertensive agents. 4. N-[(1H-imidazol-1-yl)alkyl] derivatives of quinazoline-2,4(1H,3H)-diones, quinazolin-4(3H)-ones, and 1,2,3-benzotriazin-4(3H)-ones” (J Med Chem, 1987):
Calls of active or inactive are those of the source.

What follows are molecules tested against T1, Thromboxane-A synthase (Rattus norvegicus, UniProt P49430) (assay: Tested for inhibition of thromboxane synthetase from spontaneously hypertensive rats).
T1 sequence (P49430 whole entry): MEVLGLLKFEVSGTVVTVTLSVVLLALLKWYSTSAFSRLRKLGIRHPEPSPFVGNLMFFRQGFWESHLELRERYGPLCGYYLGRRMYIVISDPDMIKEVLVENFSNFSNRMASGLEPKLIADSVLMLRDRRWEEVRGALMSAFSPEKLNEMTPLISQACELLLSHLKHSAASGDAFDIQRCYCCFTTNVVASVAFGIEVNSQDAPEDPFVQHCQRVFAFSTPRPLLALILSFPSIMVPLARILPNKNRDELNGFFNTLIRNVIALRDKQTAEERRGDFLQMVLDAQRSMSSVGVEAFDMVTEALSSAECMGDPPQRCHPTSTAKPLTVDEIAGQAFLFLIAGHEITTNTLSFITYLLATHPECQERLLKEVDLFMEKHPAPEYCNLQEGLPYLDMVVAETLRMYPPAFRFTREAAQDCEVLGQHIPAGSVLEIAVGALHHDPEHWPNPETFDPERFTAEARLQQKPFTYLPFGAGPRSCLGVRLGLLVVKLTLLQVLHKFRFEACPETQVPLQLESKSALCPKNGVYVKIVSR
In short: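 Washed SHR platelets in oxygenated Krebs phosphate buffer pH 7.4 (4.5-6.0 X 10^4 platelets/µL) incubated with vehicle or drug 10 min at 37 °C; stopped with ice and citric acid. TXB2 measured by direct RIA. Percent inhibition is relative to vehicle controls after background subtraction. IC50 is read from a plot of inhibition vs log concentration.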

IC50	Structure (SMILES)
0.2 µM	O=c1[nH]c2cc(Cl)ccc2c(=O)n1CCCCCCn1ccnc1
0.8 µM	O=c1[nH]c2ccc(Br)cc2c(=O)n1CCCCn1ccnc1
0.007 µM	O=c1[nH]c2ccc(Cl)cc2c(=O)n1CCCCn1ccnc1 [listing 1 of 3 here]
0.002 µM	O=c1[nH]c2ccc(Cl)cc2c(=O)n1CCCCn1ccnc1 [listing 2 of 3 here]
0.6 µM	O=c1[nH]c2ccccc2c(=O)n1CCCn1ccnc1
0.05 µM	O=c1c2ccccc2nnn1CCCCCCn1ccnc1
0.24 µM	O=c1c2cc(Cl)ccc2nnn1CCCCn1ccnc1
0.05 µM	O=c1[nH]c2c(C(F)(F)F)cccc2c(=O)n1CCCCn1ccnc1
8 µM	CC(CCn1cnc2ccc(Cl)cc2c1=O)n1ccnc1 (configuration not stated)
0.18 µM	O=c1[nH]c2cc(Cl)ccc2c(=O)n1CCCn1ccnc1
0.002 µM	O=c1[nH]c2ccc(Cl)cc2c(=O)n1CCCCCCCn1ccnc1
0.35 µM	Cc1ccc2ncn(CCCCn3ccnc3)c(=O)c2c1
0.06 µM	Cc1ccc2nnn(CCCCn3ccnc3)c(=O)c2c1
0.03 µM	CC(Cn1ccnc1)Cn1c(=O)[nH]c2ccccc2c1=O (configuration not stated)
0.35 µM	O=c1[nH]c2ccccc2c(=O)n1CCCCCn1ccnc1
2.5 µM	CC(CNC(=O)c1ccccc1N)Cn1ccnc1 (configuration not stated)
0.09 µM	CC(CNC(=O)c1cc(Cl)ccc1N)Cn1ccnc1 (configuration not stated)
0.01 µM	CC(Cn1ccnc1)Cn1c(=O)[nH]c2ccc(Cl)cc2c1=O (configuration not stated) [listing 1 of 3 here]
0.004 µM	O=c1[nH]c2ccc(Cl)cc2c(=O)n1CCCCCCn1ccnc1
0.007 µM	O=c1[nH]c2ccc(Cl)cc2c(=O)n1CCCCCCCCCCn1ccnc1
0.003 µM	CC(Cn1ccnc1)Cn1c(=O)[nH]c2cc(Cl)ccc2c1=O (configuration not stated) [listing 1 of 2 here]
1.7 µM	CC(Cn1ccnc1)Cn1nnc2ccc(Br)cc2c1=O (configuration not stated)
0.05 µM	Cc1ccc2[nH]c(=O)n(CCCCn3ccnc3)c(=O)c2c1
0.17 µM	Cc1ccc(N)c(C(=O)NCCC(C)n2ccnc2)c1 (configuration not stated)
0.04 µM	O=c1[nH]c2ccccc2c(=O)n1CCCCCCn1ccnc1

IC50	Structure (SMILES)
0.008 µM	CC(Cn1ccnc1)Cn1c(=O)[nH]c2ccc(Cl)cc2c1=O (configuration not stated) [listing 2 of 3 here]
0.5 µM	O=c1c2cc(Cl)ccc2ncn1CCCCn1ccnc1
0.03 µM	O=c1[nH]c2c(Cl)cccc2c(=O)n1CCCCn1ccnc1
0.09 µM	CC(Cn1ccnc1)Cn1cnc2ccc(Cl)cc2c1=O (configuration not stated)
1.5 µM	O=c1c2ccccc2nnn1CCCn1ccnc1
0.04 µM	O=c1c2cc(Cl)ccc2ncn1CCCCCCCCn1ccnc1
0.4 µM	CC(Cn1ccnc1)Cn1c(=O)[nH]c2c(C(F)(F)F)cccc2c1=O (configuration not stated)
0.01 µM	O=c1[nH]c2c(C(F)(F)F)cccc2c(=O)n1CCCCCn1ccnc1
0.04 µM	O=c1[nH]c2c(Cl)cccc2c(=O)n1CCCCCn1ccnc1
0.003 µM	Cc1ccc2[nH]c(=O)n(CC(C)Cn3ccnc3)c(=O)c2c1 (configuration not stated)
0.9 µM	CC(Cn1ccnc1)Cn1nnc2ccc(Cl)cc2c1=O (configuration not stated)
0.7 µM	CC(CCn1c(=O)[nH]c2ccccc2c1=O)n1ccnc1 (configuration not stated)
0.01 µM	CC(Cn1ccnc1)Cn1c(=O)[nH]c2c(Cl)cccc2c1=O (configuration not stated)
0.34 µM	Cc1ccc(N)c(C(=O)NCCCCn2ccnc2)c1
0.012 µM	O=c1[nH]c2ccc(Cl)cc2c(=O)n1CCCCCn1ccnc1
1.3 µM	Cc1ccc(N)c(C(=O)NCC(C)Cn2ccnc2)c1 (configuration not stated)
0.009 µM	O=c1[nH]c2cc(Cl)ccc2c(=O)n1CCCCn1ccnc1
0.29 µM	CC(CNC(=O)c1cc(Br)ccc1N)Cn1ccnc1 (configuration not stated)
1 µM	CC(CCn1c(=O)[nH]c2c(Cl)cccc2c1=O)n1ccnc1 (configuration not stated)
0.5 µM	CC(CCNC(=O)c1cc(Cl)ccc1N)n1ccnc1 (configuration not stated)
0.15 µM	CC(CCn1c(=O)[nH]c2ccc(Cl)cc2c1=O)n1ccnc1 (configuration not stated)
0.03 µM	Cc1ccc2[nH]c(=O)n(CCCCCn3ccnc3)c(=O)c2c1
0.02 µM	Cc1ccc2[nH]c(=O)n(CCCn3ccnc3)c(=O)c2c1
0.07 µM	Cc1ccc2[nH]c(=O)n(CCC(C)n3ccnc3)c(=O)c2c1 (configuration not stated)
0.82 µM	O=c1[nH]c2cc(Cl)ccc2c(=O)n1CCCCCn1ccnc1

What follows are molecules tested against T2, Thromboxane-A synthase (Rattus norvegicus) (UniProt P49430) (assay: Tested for antihypertensive activity in spontaneously hypertensive rats at 100 mg/kg peroral dosage for 2 days; A means active).
T2 sequence (whole entry): T1 sequence (P49430 whole entry)
Assay type: functional, organism-based
Set-up: dose 100 mg/kg
In short: (§1)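 Male 16-week-old Okamoto SHR (mean arterial pressure about 170 mmHg) gavaged with compound suspended in 2% preboiled starch (50 mg/mL) at 100 mg/kg or less, with 0.9% NaCl load 25 mL/kg; identical second dose without saline 24 h later. Mean arterial pressure measured 28 h after first dose; one to three rats per compound.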

Activity	Structure (SMILES)
Active	O=c1[nH]c2cc(Cl)ccc2c(=O)n1CCCCCCn1ccnc1
Active	Nc1ccc(Cl)cc1C(=O)NCCCCCn1ccnc1
Active	O=c1[nH]c2ccc(Br)cc2c(=O)n1CCCCn1ccnc1
Active	Nc1ccc(Cl)cc1C(=O)NCCCn1ccnc1
Active	CC(Cn1ccnc1)Cn1cnc2ccccc2c1=O (configuration not stated)
Active	O=c1c2ccccc2nnn1CCCCCCn1ccnc1
Active	O=c1c2cc(Cl)ccc2nnn1CCCCn1ccnc1
Active	CC(Cn1ccnc1)Cn1c(=O)[nH]c2cc(Cl)ccc2c1=O (configuration not stated) [listing 2 of 2 here]
Active	O=c1[nH]c2c(C(F)(F)F)cccc2c(=O)n1CCCCn1ccnc1
Active	CC(CCn1cnc2ccc(Cl)cc2c1=O)n1ccnc1 (configuration not stated)
Active	O=c1[nH]c2ccc(Cl)cc2c(=O)n1CCCCCCCn1ccnc1
Active	Cc1ccc2ncn(CCCCn3ccnc3)c(=O)c2c1
Active	O=c1c2ccccc2nnn1CCCCn1ccnc1
Active	Cc1ccc2nnn(CCCCn3ccnc3)c(=O)c2c1
Active	CC(Cn1ccnc1)Cn1c(=O)[nH]c2ccccc2c1=O (configuration not stated)
Active	O=c1[nH]c2ccccc2c(=O)n1CCCCCn1ccnc1
Active	CC(CNC(=O)c1ccc(Cl)cc1N)Cn1ccnc1 (configuration not stated)
Active	CC(CNC(=O)c1cc(Cl)ccc1N)Cn1ccnc1 (configuration not stated)
Active	O=c1c2cc(Cl)ccc2ncn1CCCCCCn1ccnc1
Active	O=c1[nH]c2ccc(Cl)cc2c(=O)n1CCCCCCn1ccnc1

Activity	Structure (SMILES)
Active	Nc1ccc(Br)cc1C(=O)NCCCCn1ccnc1
Active	Nc1cc(Cl)ccc1C(=O)NCCCCn1ccnc1
Active	O=c1[nH]c2ccc(Cl)cc2c(=O)n1CCCCn1ccnc1 [listing 3 of 3 here]
Active	O=c1c2cc(Br)ccc2nnn1CCCCn1ccnc1
Active	O=c1c2ccccc2ncn1CCCCCCn1ccnc1
Active	Cc1ccc2[nH]c(=O)n(CCCCn3ccnc3)c(=O)c2c1
Active	Cc1nc2ccc(Cl)cc2c(=O)n1CCCCn1ccnc1
Active	Cc1ccc(N)c(C(=O)NCCC(C)n2ccnc2)c1 (configuration not stated)
Active	Nc1ccc(Cl)cc1C(=O)NCCCCCCn1ccnc1
Active	O=c1c2ccccc2ncn1CCCCCn1ccnc1
Active	O=c1[nH]c2ccccc2c(=O)n1CCCCCCn1ccnc1
Active	O=c1c2cc(Cl)ccc2nnn1CCCCCCCCn1ccnc1
Active	O=c1c2cc(Cl)ccc2ncn1CCCCn1ccnc1
Active	O=c1c2ccc(Cl)cc2nnn1CCCCn1ccnc1
Active	O=c1[nH]c2c(Cl)cccc2c(=O)n1CCCCn1ccnc1
Active	O=c1c2ccccc2nnn1CCCn1ccnc1
Active	O=c1c2cc(Cl)ccc2ncn1CCCCCCCCn1ccnc1
Active	Nc1ccc(Cl)cc1C(=O)NCCCCCCCCn1ccnc1
Active	CC(Cn1ccnc1)Cn1c(=O)[nH]c2c(C(F)(F)F)cccc2c1=O (configuration not stated)
Active	O=c1[nH]c2c(C(F)(F)F)cccc2c(=O)n1CCCCCn1ccnc1

Activity	Structure (SMILES)
Active	O=c1[nH]c2c(Cl)cccc2c(=O)n1CCCCCn1ccnc1
Active	CC(CCn1c(=O)[nH]c2ccccc2c1=O)n1ccnc1 (configuration not stated)
Active	O=c1c2ccccc2ncn1CCCCn1ccnc1
Active	O=c1c2ccc(Cl)cc2nnn1CCCCCn1ccnc1
Active	O=c1[nH]c2c(C(F)(F)F)cccc2c(=O)n1CCCCCCn1ccnc1
Active	O=c1[nH]c2c(Cl)cccc2c(=O)n1CCCCCCn1ccnc1
Active	O=c1c2cc(Cl)ccc2nnn1CCCCCCn1ccnc1
Active	O=c1[nH]c2ccc(Cl)cc2c(=O)n1CCCCCn1ccnc1
Active	O=c1[nH]c2cc(Cl)ccc2c(=O)n1CCCCn1ccnc1
Active	CCc1nc2ccc(Cl)cc2c(=O)n1CCCCn1ccnc1
Active	O=c1c2cc(Cl)ccc2nnn1CCCCCn1ccnc1
Active	O=c1[nH]c2ccccc2c(=O)n1CCCCn1ccnc1
Active	CC(CCn1c(=O)[nH]c2c(Cl)cccc2c1=O)n1ccnc1 (configuration not stated)
Active	Cc1ccc2nnn(CCCCCn3ccnc3)c(=O)c2c1
Active	CC(CCNC(=O)c1cc(Cl)ccc1N)n1ccnc1 (configuration not stated)
Active	CC(CCn1c(=O)[nH]c2ccc(Cl)cc2c1=O)n1ccnc1 (configuration not stated)
Active	Cc1ccc2[nH]c(=O)n(CCCCCn3ccnc3)c(=O)c2c1
Active	Cc1ccc2[nH]c(=O)n(CCC(C)n3ccnc3)c(=O)c2c1 (configuration not stated)
Active	O=c1[nH]c2cc(Cl)ccc2c(=O)n1CCCCCn1ccnc1

Each molecule was assayed against T2, Thromboxane-A synthase (Rattus norvegicus) (assay: Tested for antihypertensive activity in spontaneously hypertensive rats at 100 mg/kg peroral dosage for 2 days; I is inactive).
Assay type: functional, organism-based
Set-up: dose 100 mg/kg
In short: as §1

Activity	Structure (SMILES)
inactive	O=c1[nH]c2ccccc2c(=O)n1CCCn1ccnc1
inactive	O=c1c2ccccc2nnn1CCCCCn1ccnc1
inactive	O=c1c2cc(Cl)ccc2ncn1CCCCCn1ccnc1
inactive	O=c1[nH]c2cc(Cl)ccc2c(=O)n1CCCn1ccnc1
inactive	Nc1ccccc1C(=O)NCCCCn1ccnc1
inactive	Nc1ccc(Cl)cc1C(=O)NCCCCn1ccnc1
inactive	CC(CNC(=O)c1ccccc1N)Cn1ccnc1 (configuration not stated)
inactive	O=c1c2ccc(Cl)cc2ncn1CCCCn1ccnc1
inactive	O=c1[nH]c2ccc(Cl)cc2c(=O)n1CCCn1ccnc1
inactive	O=c1[nH]c2ccc(Cl)cc2c(=O)n1CCCCCCCCCCn1ccnc1
inactive	CC(Cn1ccnc1)Cn1nnc2ccc(Br)cc2c1=O (configuration not stated)
inactive	CC(Cn1ccnc1)Cn1c(=O)[nH]c2ccc(Cl)cc2c1=O (configuration not stated) [listing 3 of 3 here]
inactive	Nc1ccccc1C(=O)NCCCn1ccnc1
inactive	Nc1ccc(Cl)cc1C(=O)NCCCCCCCn1ccnc1
inactive	Nc1c(Cl)cccc1C(=O)NCCCCCn1ccnc1
inactive	CC(CCn1c(=O)[nH]c2cc(Cl)ccc2c1=O)n1ccnc1 (configuration not stated)
inactive	CC(Cn1ccnc1)Cn1cnc2ccc(Cl)cc2c1=O (configuration not stated)
inactive	O=c1c2ccccc2ncn1CCCn1ccnc1
inactive	Cc1ccc2[nH]c(=O)n(CC(C)Cn3ccnc3)c(=O)c2c1 (configuration not stated)
inactive	CC(Cn1ccnc1)Cn1nnc2ccc(Cl)cc2c1=O (configuration not stated)
inactive	O=c1c2cc(Cl)ccc2nnn1CCCn1ccnc1
inactive	CC(Cn1ccnc1)Cn1c(=O)[nH]c2c(Cl)cccc2c1=O (configuration not stated)
inactive	Nc1cc(Cl)ccc1C(=O)NCCCCCn1ccnc1
inactive	Cc1ccc(N)c(C(=O)NCCCCn2ccnc2)c1
inactive	Cc1ccc(N)c(C(=O)NCC(C)Cn2ccnc2)c1 (configuration not stated)
inactive	O=c1[nH]c2ccc(Cl)cc2c(=O)n1CCCCCCCCn1ccnc1
inactive	CC(CNC(=O)c1cc(Br)ccc1N)Cn1ccnc1 (configuration not stated)
inactive	Cc1ccc2[nH]c(=O)n(CCCn3ccnc3)c(=O)c2c1
